hERG rescue: hERG rescue from dofetilide block, primary screen, cell-based, CHO-hERG, FluxOR thallium flux, dofetilide IC70. Voltage-gated inwardly rectifying potassium channel KCNH2 (Homo sapiens), Q12809. dofetilide IC70 present. activation (rescue from dofetilide block), less the hit threshold, % at 10 µM. hit rate 0.51% among 310,000;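 active means activation above the mean of controls blocked by dofetilide plus 5 SD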;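 further: thallium influx through hERG after potassium depolarization seen as dye fluorescence rise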
Target sequence (Q12809 whole entry, looked up): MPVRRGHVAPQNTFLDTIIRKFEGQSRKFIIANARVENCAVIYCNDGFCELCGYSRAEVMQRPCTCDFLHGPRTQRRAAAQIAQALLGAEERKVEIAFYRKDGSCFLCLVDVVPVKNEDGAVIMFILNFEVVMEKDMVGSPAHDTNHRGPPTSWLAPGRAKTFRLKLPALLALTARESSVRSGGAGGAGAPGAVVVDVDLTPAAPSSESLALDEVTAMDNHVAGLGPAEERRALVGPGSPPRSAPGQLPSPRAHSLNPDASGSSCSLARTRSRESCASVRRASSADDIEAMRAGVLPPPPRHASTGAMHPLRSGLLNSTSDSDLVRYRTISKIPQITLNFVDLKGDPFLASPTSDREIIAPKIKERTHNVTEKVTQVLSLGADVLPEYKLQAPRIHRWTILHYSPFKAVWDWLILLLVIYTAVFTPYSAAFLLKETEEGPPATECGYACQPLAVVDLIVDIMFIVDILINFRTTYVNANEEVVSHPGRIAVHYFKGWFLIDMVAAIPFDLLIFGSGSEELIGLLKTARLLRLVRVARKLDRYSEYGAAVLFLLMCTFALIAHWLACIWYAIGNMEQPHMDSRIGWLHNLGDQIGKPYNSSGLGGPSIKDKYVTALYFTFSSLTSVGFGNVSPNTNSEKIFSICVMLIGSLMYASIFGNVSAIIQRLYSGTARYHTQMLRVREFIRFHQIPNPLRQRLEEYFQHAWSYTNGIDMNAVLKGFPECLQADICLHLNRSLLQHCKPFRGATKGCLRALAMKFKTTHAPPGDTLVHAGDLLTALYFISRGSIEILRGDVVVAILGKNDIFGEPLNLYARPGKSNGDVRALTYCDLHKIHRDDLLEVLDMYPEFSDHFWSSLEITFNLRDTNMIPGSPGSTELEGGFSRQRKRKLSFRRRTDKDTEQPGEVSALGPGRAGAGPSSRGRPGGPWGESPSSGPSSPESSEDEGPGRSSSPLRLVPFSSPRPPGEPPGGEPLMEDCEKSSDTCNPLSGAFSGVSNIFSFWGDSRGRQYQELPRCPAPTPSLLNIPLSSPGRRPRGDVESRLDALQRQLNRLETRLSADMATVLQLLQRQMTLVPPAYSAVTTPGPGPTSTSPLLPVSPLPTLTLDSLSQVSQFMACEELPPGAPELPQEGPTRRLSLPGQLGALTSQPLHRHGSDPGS
KCNQ1 inh: inhibitors of human KCNQ1 channel, primary screen, cell-based, thallium flux, high-throughput; Potassium voltage-gated channel subfamily KQT member 1 (Homo sapiens), P51787; B-score at 10 µM; CHO-K1 KCNQ1, FluxOR thallium flux fluorescence; active compounds read high; hit rate 1.3% among 310,000; AID 2642, 2010;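 active means compounds whose thallium flux B-score, printed positive for inhibition, exceeds three library SD while starting fluorescence stays within three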;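 further: channel opened by potassium depolarization with thallium stimulus after 20 min compound exposure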
KCNK9 inh: KCNK9 potassium channel inhibitors, primary screen, HEK293 cells, thallium flux; AID 488922, 2010; FluxOR thallium flux fluorescence; active compounds read low; B-score at 10 µM; hit rate 1.2% among 310,000; Potassium channel subfamily K member 9 (Homo sapiens), Q9NPC2;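 active means ratio B-score over 3 SD below the library mean, with starting fluorescence within 5 SD of its mean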;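 further: negative B-score means less thallium flux so channel inhibition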
KCNK3 inh: human KCNK3 channel inhibitors, primary screen, CHO cells, FluxOR thallium flux, B-score. Potassium channel subfamily K member 3 (Homo sapiens), O14649. FluxOR fluorescence; active compounds read low. B-score at 10 µM. hit rate 0.84% among 340,000. AID 602410, 2012;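 active means B-score under library mean minus 4 SD, starting fluorescence ratio at most library mean plus 5 SD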;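 further: more negative B-score means stronger inhibition of thallium flux through KCNK3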
KCNQ1 pot: potentiators or activators of KCNQ1 channel, primary screen, cell-based, thallium flux, high-throughput; Potassium voltage-gated channel subfamily KQT member 1 (Homo sapiens), P51787; CHO-K1 KCNQ1, thallium flux FluxOR fluorescence; active compounds read high; B-score at 10 µM; hit rate 0.35% among 310,000;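 active means fluorescence ratio B-score, a plate-corrected score, at least three library SD, with initial intensity B-score within 5 SD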
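Schedule – 37 °C overnight plating, 90-min dark dye load, 20-min compound pretreatment · System – stable KCNQ1 CHO-K1 line · Probe or stimulus – thallium- and potassium-containing depolarizing buffer · Measured by – kinetic FluxOR fluorescence, 10 s baseline plus 110 s post-stimulus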
Kir21 block: inhibitors of mouse Kir2.1 inward-rectifier potassium channel; Inward rectifier potassium channel 2 (Mus musculus), P35561; HEK293-Kir2.1, FluxOR thallium flux fluorescence; active compounds read low; B-score at 10 µM; hit rate 0.85% among 310,000;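 active means fluorescence ratio B-score at or below minus 3 SD of library scores, with starting-brightness B-score within 2 SD, cut at about -4.2 in these data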;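 further: channel flux triggered by added potassium and thallium sulfate stimulus; B-score of peak minus minimum fluorescence over baseline after thallium stimulus; more negative B-score means stronger Kir2.1 block with less thallium influx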
KCNK3 inh conf: retest of human KCNK3 channel inhibitors, confirmation, CHO cells, FluxOR thallium flux, triplicate. hit rate 99% among 2,400. ratio percent of control, % at 10 µM. shares compounds with KCNK3 inh. FluxOR fluorescence; 0% buffer, 100% carvedilol maximal block. AID 651638, 2012;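 active means ratio percent of control, averaged over triplicates, above buffer control mean plus 5 SD, cut at about 64% in these data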;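 further: ratio is the fluorescence rise from min to max over baseline after thallium stimulus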
KCNK3 noninduced: thallium flux inhibition in non-induced cells, primary screen, counter-screen for KCNK3 inhibitor project, cell-based, non-induced KCNK3 line, FluxOR thallium, triplicate; non-induced KCNK3 parental cells; active compounds read low; thallium flux ratio (lower = more inhibition) at 10 µM; shares compounds with KCNK3 inh; hit rate 40% among 2,400;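 active means thallium flux ratio, averaged over three wells, more than 5 SD below the buffer control mean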;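 further: host cells are CHO cells without KCNK3 induction; ratio is peak minus trough fluorescence over baseline then normalized to buffer controls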
* hit, by the source's call; i = inactive; · = no result shown. This is a sample that favours compounds with a hit; in the whole collection about 3.7% have one here.

SMILES	hERG rescue	KCNQ1 inh	KCNK9 inh	KCNK3 inh	KCNQ1 pot	Kir21 block	KCNK3 inh conf	KCNK3 noninduced
CCN1CCN(C(=O)c2cc3nc(-c4ccccc4)cc(C(F)(F)F)n3n2)CC1	-6	i	i	-8.7*	i	0.37	0	i
CN(Cc1ccccc1)c1oc(COc2ccccc2F)nc1C#N	-11	i	i	-13*	i	-0.45	115*	0.14*
COc1ccccc1N=Cc1c(C)[nH]n(-c2ccc(C)cc2C)c1=O	-21	i	i	i	i	-0.59	·	·
COc1ccc(C(=O)OC(C)C(=O)NC2CCCCC2C)cc1S(=O)(=O)N1CCOCC1 (stereo not drawn)	-6	i	i	i	i	-0.32	·	·
Cc1noc(C)c1COC(=O)C1CCN(S(=O)(=O)c2c(Cl)cccc2Cl)CC1	-11	i	i	-9*	i	0.95	114*	i
CCn1c(SCc2cccc(OC)c2)nc2ccccc2c1=O	-15	i	i	-10*	i	1.1	128*	0.13*
O=C(O)Cc1cn(Cc2cccc(Cl)c2)c2ccccc12	-9	i	i	i	i	-0.29	·	·
C/C(=N\OCc1nc2ccccc2c(=O)n1/N=C/c1cc([N+](=O)[O-])ccc1O)c1ccccc1	-31	6*	i	-9.1*	i	-0.92	95*	0.12*
CCc1nc2c(c(=O)[nH]1)C1(CCCC1)Cc1ccccc1-2	0	i	i	i	i	1	·	·
CCOc1ccc(NC(=O)COc2ccc3c(c2)CCC3)cc1OC	·	·	·	i	·	·	·	·
O=C(Nc1ccc(N2CCOCC2)cc1)c1cc2c(s1)CCCCC2	-7	i	i	i	i	1.5	·	·
COc1cccc(CC(=O)OCC(=O)NCC(=O)Nc2cccc(C)c2C)c1	-8	i	i	i	i	-0.08	·	·
CCCC(=O)Nc1cccn(Cc2ccccc2Br)c1=O	-11	i	i	i	i	-1	·	·
Cc1ccccc1NC(C)C(=O)N/N=C/c1ccccc1OCc1cccc(Br)c1 (stereo not drawn)	-10	i	i	-11*	i	1	92*	0.16*
CC(C)(C)C(=O)Nc1ccccc1C(=O)NCc1ccco1	-13	i	i	-9.3*	i	-0.05	65*	i
CCC1CCCCN1S(=O)(=O)c1ccc(NC(=O)c2nc(S(C)(=O)=O)ncc2Cl)cc1 (stereo not drawn)	-29	i	i	-11*	i	-1.9	114*	0.14*
CCCCCNCc1ccc(Br)cc1	-5	i	i	i	i	1.6	·	·
COc1ccccc1CN1CC(C(=O)NCc2cc(F)ccc2C)CCC1=O (stereo not drawn)	-14	i	i	i	i	-0.87	·	·
NC(=O)CN1C(=O)NC2(CCOc3ccccc32)C1=O (stereo not drawn)	1	i	i	i	i	-0.87	·	·
Cc1cc(C)cc(NC(=O)c2cccc3c2C(=O)N(C2CCCCC2)C3)c1	-7	i	i	-9.3*	i	1.9	107*	i
COC(=O)c1cn(CCOc2ccc(C)cc2)c2ccccc12	-5	i	i	-8.9*	i	-1.2	108*	i
Cc1ccc(NC(=O)CCC(=O)c2cccs2)c(Br)c1	-12	i	i	i	i	0.77	·	·
CCOCCCNC(C(=O)Nc1ccc(OC)c(Cl)c1)c1ccccc1 (stereo not drawn)	-7	i	i	i	i	0.76	·	·
NC(=O)CSc1nc2c(c(=O)n1-c1ccccc1)C1(CCCCC1)Cc1ccccc1-2	-3	i	i	i	i	0.95	·	·
CC1=C(C(=O)Nc2ccccc2)C(c2ccco2)NC(=S)N1 (stereo not drawn)	-6	i	i	i	i	-0.73	·	·
SMILES	hERG rescue	KCNQ1 inh	KCNK9 inh	KCNK3 inh	KCNQ1 pot	Kir21 block	KCNK3 inh conf	KCNK3 noninduced
O=C(N/N=C/c1c[nH]c2ccccc12)c1ccn(Cc2ccc(Cl)cc2)n1	-16	i	i	-11*	i	0.97	98*	0.15*
CCOC(=O)c1nn(-c2cccc(Cl)c2)c2nc(Nc3ccccc3)cc(=O)n12	-6	i	i	i	i	-0.44	·	·
CCOC(=O)C1=C(C)OC(N)=C(C#N)C1c1cc(OC)c2c(c1)OCO2 (stereo not drawn)	-10	i	i	-9.7*	i	-1.4	94*	i
CCc1nnc(NC(=O)C2CCN(C(=O)c3ccco3)CC2)s1	-1	i	i	-8.8*	i	-0.85	81*	i
CCN(CC)c1nc(-c2ccccc2)nc2ccccc12	-12	i	i	-9.5*	i	-0.4	129*	i
Cc1cccc(N(CC(=O)Nc2ccccc2-c2ccccc2)S(=O)(=O)c2ccccc2)c1C	-2	i	i	i	i	-0.22	·	·
O=C(CNC(=O)c1ccc(Br)o1)Nc1cccc(S(=O)(=O)N2CCCC2)c1	-2	i	i	i	i	0.14	·	·
Cc1ccc(CNC(=O)C2CCCN(c3nc(C)cc(C)n3)C2)cc1 (stereo not drawn)	-1	i	i	i	i	2	·	·
CCCN=C1CC(C)(C)CC(=O)/C1=C(/O)CCC	-3	i	i	-9*	i	2.2	99*	i
COc1cccc(N2CCN(C3CCCC(C)C3)CC2)c1 (stereo not drawn)	-7	i	i	i	i	0.13	·	·
CCOC(=O)c1sc2nc(C)nc(NCc3ccc(F)cc3)c2c1C	-8	i	i	-10*	i	0.55	116*	0.15*
C=CCOC(=O)C1=C(C)NC(C)=C(C(=O)OCC=C)C1c1ccc(C)o1	-3	i	i	-10*	i	0	104*	i
